According to ChEMBL document CHEMBL4350970, “Rational Design of 5-(4-(Isopropylsulfonyl)phenyl)-3-(3-(4-((methylamino)methyl)phenyl)isoxazol-5-yl)pyrazin-2-amine (VX-970, M6620): Optimization of Intra- and Intermolecular Polar Interactions of a New Ataxia Telangiectasia Mutated and Rad3-Related (ATR) Kinase Inhibitor” (J Med Chem, 2019):
Values after ≈ are worked out from the molar mass of the structure shown. Active and inactive are the calls of the source. The calls are words filed in the database; no cut-off is given here.

Key:
[1] = molecular target: Serine-protein kinase ATM (Homo sapiens, UniProt Q13315); experiment: Inhibition of full-length ATM (unknown origin) using DPSVEPPLSQETFSDKKK peptide as substrate measured after 24 hrs in presence of [gamma-33P] ATP by microbeta liquid scintillation counting analysis
Serine-protein kinase ATM, sequence (Q13315 whole entry): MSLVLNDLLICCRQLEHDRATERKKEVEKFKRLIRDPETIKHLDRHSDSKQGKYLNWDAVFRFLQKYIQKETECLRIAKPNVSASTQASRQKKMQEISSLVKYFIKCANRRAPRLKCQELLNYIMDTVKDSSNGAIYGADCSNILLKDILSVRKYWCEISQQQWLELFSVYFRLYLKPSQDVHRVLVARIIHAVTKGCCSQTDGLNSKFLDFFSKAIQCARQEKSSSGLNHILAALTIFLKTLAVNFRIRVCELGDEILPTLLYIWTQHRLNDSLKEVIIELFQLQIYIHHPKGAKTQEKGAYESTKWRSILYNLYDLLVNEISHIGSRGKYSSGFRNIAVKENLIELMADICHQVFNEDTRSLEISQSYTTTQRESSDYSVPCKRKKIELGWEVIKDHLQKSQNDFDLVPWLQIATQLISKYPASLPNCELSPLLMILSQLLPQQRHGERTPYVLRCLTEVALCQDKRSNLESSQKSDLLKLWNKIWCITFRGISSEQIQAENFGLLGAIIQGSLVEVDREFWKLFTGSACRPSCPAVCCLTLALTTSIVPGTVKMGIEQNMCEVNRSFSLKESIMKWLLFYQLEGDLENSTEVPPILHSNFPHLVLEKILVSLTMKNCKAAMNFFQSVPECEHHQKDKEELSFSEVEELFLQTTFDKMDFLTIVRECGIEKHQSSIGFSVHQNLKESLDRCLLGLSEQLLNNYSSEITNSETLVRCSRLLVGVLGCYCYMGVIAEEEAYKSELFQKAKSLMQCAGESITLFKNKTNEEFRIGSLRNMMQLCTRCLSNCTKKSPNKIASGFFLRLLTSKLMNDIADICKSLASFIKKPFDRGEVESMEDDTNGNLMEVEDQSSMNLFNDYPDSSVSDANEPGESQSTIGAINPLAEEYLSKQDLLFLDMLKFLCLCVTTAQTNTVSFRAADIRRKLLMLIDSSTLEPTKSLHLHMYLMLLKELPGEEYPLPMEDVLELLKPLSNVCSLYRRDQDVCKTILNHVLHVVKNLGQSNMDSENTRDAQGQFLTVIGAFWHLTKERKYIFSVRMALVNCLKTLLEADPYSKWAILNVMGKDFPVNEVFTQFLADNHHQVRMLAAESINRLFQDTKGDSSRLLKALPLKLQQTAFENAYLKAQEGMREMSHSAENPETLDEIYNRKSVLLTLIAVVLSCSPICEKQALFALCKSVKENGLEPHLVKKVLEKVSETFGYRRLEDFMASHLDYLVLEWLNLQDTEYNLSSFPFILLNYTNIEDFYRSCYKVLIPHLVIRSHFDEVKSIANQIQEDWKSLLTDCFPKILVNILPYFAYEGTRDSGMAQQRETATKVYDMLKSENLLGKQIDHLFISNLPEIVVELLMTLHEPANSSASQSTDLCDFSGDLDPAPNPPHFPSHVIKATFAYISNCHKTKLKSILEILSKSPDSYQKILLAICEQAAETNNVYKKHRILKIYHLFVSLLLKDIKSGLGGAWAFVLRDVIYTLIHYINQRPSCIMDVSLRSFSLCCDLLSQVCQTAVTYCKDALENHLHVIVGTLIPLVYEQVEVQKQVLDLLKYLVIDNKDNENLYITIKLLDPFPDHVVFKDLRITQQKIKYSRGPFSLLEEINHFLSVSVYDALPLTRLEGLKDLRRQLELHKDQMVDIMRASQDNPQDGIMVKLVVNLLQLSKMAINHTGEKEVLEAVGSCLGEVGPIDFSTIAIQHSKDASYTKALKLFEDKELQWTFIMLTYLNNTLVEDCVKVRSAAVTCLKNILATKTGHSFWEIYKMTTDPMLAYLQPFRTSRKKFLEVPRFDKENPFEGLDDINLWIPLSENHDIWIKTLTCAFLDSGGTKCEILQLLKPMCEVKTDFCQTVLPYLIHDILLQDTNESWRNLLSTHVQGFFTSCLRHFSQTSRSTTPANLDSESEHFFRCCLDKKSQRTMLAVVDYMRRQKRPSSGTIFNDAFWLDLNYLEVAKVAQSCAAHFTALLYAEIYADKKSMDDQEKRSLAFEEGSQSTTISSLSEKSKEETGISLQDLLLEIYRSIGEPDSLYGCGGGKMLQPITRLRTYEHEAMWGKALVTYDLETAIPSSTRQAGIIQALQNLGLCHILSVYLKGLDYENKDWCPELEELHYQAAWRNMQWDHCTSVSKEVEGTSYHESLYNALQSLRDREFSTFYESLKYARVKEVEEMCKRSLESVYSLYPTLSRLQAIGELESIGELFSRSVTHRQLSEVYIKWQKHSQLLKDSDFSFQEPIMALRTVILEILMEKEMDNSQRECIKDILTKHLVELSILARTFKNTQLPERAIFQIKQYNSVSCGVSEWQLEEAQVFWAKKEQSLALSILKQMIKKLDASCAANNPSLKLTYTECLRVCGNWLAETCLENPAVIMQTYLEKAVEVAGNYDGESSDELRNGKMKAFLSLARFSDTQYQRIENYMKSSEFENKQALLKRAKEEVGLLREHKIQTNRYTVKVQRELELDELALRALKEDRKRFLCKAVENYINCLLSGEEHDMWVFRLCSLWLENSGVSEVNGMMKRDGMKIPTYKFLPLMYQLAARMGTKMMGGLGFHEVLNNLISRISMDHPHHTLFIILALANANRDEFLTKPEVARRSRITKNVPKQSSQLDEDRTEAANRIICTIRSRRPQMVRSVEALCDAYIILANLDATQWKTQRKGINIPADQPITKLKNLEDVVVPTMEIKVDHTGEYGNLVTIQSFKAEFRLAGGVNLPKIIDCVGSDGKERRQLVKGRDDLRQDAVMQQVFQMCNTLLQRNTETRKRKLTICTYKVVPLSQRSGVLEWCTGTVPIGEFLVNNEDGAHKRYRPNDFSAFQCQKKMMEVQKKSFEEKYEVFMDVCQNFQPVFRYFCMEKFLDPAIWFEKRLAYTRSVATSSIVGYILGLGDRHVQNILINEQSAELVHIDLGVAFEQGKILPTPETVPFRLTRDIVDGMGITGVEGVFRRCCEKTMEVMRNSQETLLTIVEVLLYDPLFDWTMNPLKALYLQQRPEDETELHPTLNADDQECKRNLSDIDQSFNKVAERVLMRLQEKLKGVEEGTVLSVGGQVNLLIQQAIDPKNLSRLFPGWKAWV
In short: (§1)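 Radiometric phosphate incorporation assay with full-length kinase (ATR and ATM made in-house; DNA-PK purchased) premixed with buffer and target peptide. Compound added in DMSO over a range of concentrations, final DMSO 7%. Started with [γ-33P]ATP at 25 °C. Stopped with phosphoric acid (final 100 mM) and ATP (final […]), captured on phosphocellulose, washed with 100 mM phosphoric acid, then scintillation counted. Dose-response fitting.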

[2] = molecular target: DNA-dependent protein kinase catalytic subunit (Homo sapiens, UniProt P78527); experiment: Inhibition of purified recombinant human full-length DNA-PK using EPPLSQEAFADLWKKK peptide as substrate measured after 2 hrs in presence of [gamma-33P] ATP by microbeta liquid scintillation counting analysis; in short: as §1
[3] = molecular target: T1, Serine/threonine-protein kinase ATR (Homo sapiens, UniProt Q13535); experiment: Inhibition of ATR in human HCT116 cells assessed as reduction in histone H2AX phosphorylation by Hoechst staining-based immunofluorescence microscopic analysis; assay type: cell-based
[4] = molecular target: T1, Serine/threonine-protein kinase ATR; experiment: Inhibition of recombinant human full-length N-terminal Flag epitope-tagged ATR expressed in HEK293T cells using ASELPASQPQPFSAKKK peptide as substrate measured after 24 hrs in presence of [gamma-33P] ATP by microbeta liquid scintillation counting analysis; in short: as §1
[5] = Aqueous solubility of the compound in PBS incubated overnight by UPLC-MS analysis; assay type: physicochemical
In short: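 Compounds dissolved in DMSO (standard) or in DPBS (10 mM phosphate, 140 mM NaCl) to at most 200 µM. PBS samples sealed, shaken overnight at room temperature, then centrifuged 45 min at 4000 rpm, 22 °C. UV AUC from UPLC-MS compared with the DMSO standard: solubility = AUC(PBS)/AUC(standard) × [standard].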

[6] = Dissociation constant, pKa of compound; assay type: physicochemical
[7] = test system: HCT-116; experiment: Potentiation of cisplatin-induced antiproliferative activity against human HCT116 cells assessed as reduction in cell viability at 500 nM measured after 96 hrs by MTS assay; assay type: functional, cell-based
In short: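 HCT116 cells from ATCC, exponentially growing, plated and left to adhere overnight. Compound and cisplatin added at the indicated concentrations, then incubated 96 h. MTS reagent added and absorbance read at 490 nm after 1 h. Synergy and antagonism assessed with Macsynergy analysis.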

[8] = organism: Homo sapiens; experiment: Selectivity ratio of Ki for full-length ATM (unknown origin) to Ki for recombinant human full-length N-terminal Flag epitope-tagged ATR expressed in HEK293T cells; assay type: cell-based
In short: (§2)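 Ratio of Ki values from the radiometric [γ-33P]ATP phosphocellulose-capture assays with full-length kinases: ATM or DNA-PK Ki over ATR Ki.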

[9] = organism: Homo sapiens; experiment: Selectivity ratio of Ki for purified recombinant human full-length DNA-PK to Ki for recombinant human full-length N-terminal Flag epitope-tagged ATR expressed in HEK293T cells; in short: as §2
[10] = molecular target: Glycogen synthase kinase-3 beta (Homo sapiens, UniProt P49841); experiment: Inhibition of human GSK3beta
Glycogen synthase kinase-3 beta, sequence (P49841 whole entry): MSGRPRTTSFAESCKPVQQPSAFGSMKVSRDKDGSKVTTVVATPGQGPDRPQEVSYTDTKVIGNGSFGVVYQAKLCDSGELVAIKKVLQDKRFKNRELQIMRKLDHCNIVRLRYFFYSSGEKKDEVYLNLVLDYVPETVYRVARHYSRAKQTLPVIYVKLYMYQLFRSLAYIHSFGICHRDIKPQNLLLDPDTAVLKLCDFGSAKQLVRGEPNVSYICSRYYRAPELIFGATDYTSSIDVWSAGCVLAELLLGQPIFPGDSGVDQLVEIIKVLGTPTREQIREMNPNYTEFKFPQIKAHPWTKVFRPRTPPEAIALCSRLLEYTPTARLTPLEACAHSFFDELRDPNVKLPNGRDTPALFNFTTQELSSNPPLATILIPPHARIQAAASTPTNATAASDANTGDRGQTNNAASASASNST

[11] = molecular target: Cytochrome P450 2D6, Homo sapiens (UniProt P10635); experiment: Inhibition of CYP2D6 (unknown origin)
[12] = molecular target: Vascular endothelial growth factor receptor 3 (Homo sapiens, UniProt P35916); experiment: ATP competitive inhibition of human Flt4
[13] = molecular target: Mast/stem cell growth factor receptor Kit (Homo sapiens, UniProt P10721, D816H); experiment: ATP competitive inhibition of human c-Kit D816H mutant
[14] = Permeability across apical to basolateral side in human Caco2 cells; assay type: ADME, cell-based; conditions: Caco-2, read-out: permeability
[15] = molecular target: Receptor-type tyrosine-protein kinase FLT3 (Homo sapiens, UniProt P36888); experiment: Inhibition of human Flt3
[16] = Volume of distribution at steady state in Sprague-Dawley rat at 10 mg/kg administered as iv infusion for 3 hrs; assay type: ADME, organism-based; conditions: in vivo, read-out: Vdss
In short: (§3)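 Male Sprague-Dawley rats (about 200-350 g), catheterized in jugular and femoral veins under isoflurane; n=3. IV infusion at 3.33 mg/kg/h for 3 h (nominal 10 mg/kg, as free base) in 5% Captisol:2.5% mannitol in water. Jugular blood drawn at 0-51 h, centrifuged 3,000 G, 10 min, 4 °C; plasma collected.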

[17] = molecular target: Tyrosine-protein kinase Mer (Homo sapiens, UniProt Q12866); experiment: ATP competitive inhibition of human Mer
[18] = molecular target: Cytochrome P450 2C9 (Homo sapiens, UniProt P11712); experiment: Inhibition of CYP2C9 (unknown origin); assay type: ADME
[19] = test system: HCT-116; experiment: Potentiation of cisplatin-induced antiproliferative activity against human HCT116 cells assessed as reduction in cell viability at < 50 nM measured after 96 hrs by MTS assay; assay type: functional, cell-based
In short: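 HCT116 cells plated and left to adhere overnight. Compound and cisplatin added the next day at set concentrations, then incubated 96 h. MTS reagent added; absorbance at 490 nm read after 1 h. Synergy and antagonism assessed by MacSynergy analysis.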

[20] = Half life in Sprague-Dawley rat at 10 mg/kg administered as iv infusion for 3 hrs; assay type: ADME, organism-based; conditions: in vivo; in short: as §3
[21] = molecular target: Mitogen-activated protein kinase kinase kinase 9 (Homo sapiens, UniProt P80192); experiment: ATP competitive inhibition of human MLK1
Mitogen-activated protein kinase kinase kinase 9, sequence (P80192 whole entry): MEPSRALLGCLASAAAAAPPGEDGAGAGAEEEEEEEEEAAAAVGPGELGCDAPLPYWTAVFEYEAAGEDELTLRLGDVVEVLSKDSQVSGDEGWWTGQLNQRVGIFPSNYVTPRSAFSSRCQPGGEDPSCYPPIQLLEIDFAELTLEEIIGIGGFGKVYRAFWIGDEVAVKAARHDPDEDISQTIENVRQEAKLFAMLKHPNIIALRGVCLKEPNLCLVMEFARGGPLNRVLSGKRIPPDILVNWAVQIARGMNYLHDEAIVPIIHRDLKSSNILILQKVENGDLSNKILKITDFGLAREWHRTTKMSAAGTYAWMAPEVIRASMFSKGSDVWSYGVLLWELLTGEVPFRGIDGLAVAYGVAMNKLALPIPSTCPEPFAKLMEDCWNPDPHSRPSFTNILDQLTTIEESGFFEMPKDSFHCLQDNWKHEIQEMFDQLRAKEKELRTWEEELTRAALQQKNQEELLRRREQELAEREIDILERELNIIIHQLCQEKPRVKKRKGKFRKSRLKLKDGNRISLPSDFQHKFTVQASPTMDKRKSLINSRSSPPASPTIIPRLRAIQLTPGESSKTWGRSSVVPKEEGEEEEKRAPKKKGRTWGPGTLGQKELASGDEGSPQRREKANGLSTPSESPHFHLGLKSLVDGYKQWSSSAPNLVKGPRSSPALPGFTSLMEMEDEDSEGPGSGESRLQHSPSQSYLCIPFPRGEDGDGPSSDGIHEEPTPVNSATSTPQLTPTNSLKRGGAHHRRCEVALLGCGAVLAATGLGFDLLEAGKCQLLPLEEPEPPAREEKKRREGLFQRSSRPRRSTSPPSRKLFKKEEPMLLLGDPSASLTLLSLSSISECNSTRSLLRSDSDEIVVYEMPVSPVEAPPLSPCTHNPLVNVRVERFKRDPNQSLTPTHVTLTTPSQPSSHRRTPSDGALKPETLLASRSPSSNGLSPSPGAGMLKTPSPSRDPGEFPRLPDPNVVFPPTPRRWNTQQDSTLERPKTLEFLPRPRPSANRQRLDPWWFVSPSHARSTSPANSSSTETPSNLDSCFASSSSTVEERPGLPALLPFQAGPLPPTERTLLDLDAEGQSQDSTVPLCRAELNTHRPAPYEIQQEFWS

[22] = molecular target: Receptor-type tyrosine-protein kinase FLT3 (Homo sapiens, UniProt P36888, D835Y); experiment: ATP competitive inhibition of human Flt3 D835Y mutant
[23] = molecular target: Glycogen synthase kinase-3 alpha (Homo sapiens, UniProt P49840); experiment: ATP competitive inhibition of human GSK3alpha
Glycogen synthase kinase-3 alpha, sequence (P49840 whole entry): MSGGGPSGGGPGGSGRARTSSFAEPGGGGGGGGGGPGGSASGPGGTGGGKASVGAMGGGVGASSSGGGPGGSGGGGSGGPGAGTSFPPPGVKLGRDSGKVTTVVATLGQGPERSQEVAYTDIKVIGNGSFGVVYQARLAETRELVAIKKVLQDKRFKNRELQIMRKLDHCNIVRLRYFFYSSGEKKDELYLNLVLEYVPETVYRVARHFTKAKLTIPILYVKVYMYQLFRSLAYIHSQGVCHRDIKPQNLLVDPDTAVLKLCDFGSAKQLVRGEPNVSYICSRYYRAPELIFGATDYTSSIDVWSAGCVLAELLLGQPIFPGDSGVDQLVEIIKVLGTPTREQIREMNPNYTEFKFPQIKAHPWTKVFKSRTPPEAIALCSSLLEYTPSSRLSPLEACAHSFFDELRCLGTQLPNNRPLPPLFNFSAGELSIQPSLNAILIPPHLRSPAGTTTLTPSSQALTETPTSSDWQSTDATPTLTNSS

[24] = molecular target: Voltage-gated inwardly rectifying potassium channel KCNH2 (Homo sapiens, UniProt Q12809); experiment: Inhibition of human ERG
[25] = molecular target: Tyrosine-protein kinase JAK2 (Homo sapiens, UniProt O60674); experiment: Inhibition of human JAK2
[26] = molecular target: Dual specificity tyrosine-phosphorylation-regulated kinase 2 (Homo sapiens, UniProt Q92630); experiment: ATP competitive inhibition of human DYRK2
[27] = molecular target: Tyrosine-protein kinase SYK (Homo sapiens, UniProt P43405); experiment: Inhibition of human SYK
[28] = molecular target: Tyrosine-protein kinase ABL1 (Homo sapiens, UniProt P00519, T315I); experiment: ATP competitive inhibition of human ABL T315I mutant

Compound | Ki [1] [nM] | Ki [2] [nM] | IC50 [3] [nM] | Ki [4] [nM] | solubility [5] [µM] | other results
CC(C)S(=O)(=O)c1ccc(-c2cnc(N)c(-c3ncc(-c4ccccc4)o3)n2)cc1 | > 10000 | > 4000 | > 2500 | – | – | –
CNCc1ccc(-c2cc(-c3nc(-c4ccc(S(=O)(=O)C(C)C)cc4)cnc3N)on2)cc1Cl | 190 | > 4000 | 130 | 2.4 | 1.36 (≈ 0.677 µg/mL) | –
CC(C)S(=O)(=O)c1ccc(-c2cnc(N)c(C3CC(c4ccccc4)=NO3)n2)cc1 (racemic) | > 4000 | > 4000 | > 2500 | – | – | –
CC(C)S(=O)(=O)c1ccc(-c2cnc(N)c(-c3cn(-c4ccccc4)nn3)n2)cc1 | 1300 | > 4000 | > 2500 | – | – | –
CC(C)S(=O)(=O)c1ccc(-c2cnc(N)c(-c3cc(-c4ccc(CNC5CCOCC5)cc4)no3)n2)cc1 | 189 | > 4000 | – | – | 0.8 (≈ 0.427 µg/mL) | pKa [6]: 9.7
CC(C)S(=O)(=O)c1ccc(-c2cnc(N)c(-c3noc(-c4ccccc4)n3)n2)cc1 | 400 | 4000 | 2300 | 5 | – | –
CC(C)S(=O)(=O)c1ccc(-c2cnc(N)c(-c3cc(-c4ccc(CN)cc4)no3)n2)cc1 | 115 | > 4000 | > 25000 | 0.27 | 12.5 (≈ 5.62 µg/mL) | –
CS(=O)(=O)c1ccc(-c2cnc(N)c(C(=O)Nc3ccccc3)n2)cc1 | – | – | – | – | – | Activity [7]: Active
CC(C)S(=O)(=O)c1ccc(-c2cnc(N)c(C(=O)Nc3ccccc3)n2)cc1 | 4000 | 2800 | 1030 | 4 | – | –
CC(C)S(=O)(=O)c1ccc(-c2cnc(N)c(-c3cnc(-c4ccccc4)o3)n2)cc1 | > 10000 | > 4000 | – | 21 | – | –
CC(C)S(=O)(=O)c1ccc(-c2cnc(N)c(-c3nnc(-c4ccccc4)s3)n2)cc1 | > 4000 | > 4000 | 1700 | 1 | – | Ratio Ki [8]: > 1000; Ratio Ki [9]: > 1000
CC(C)S(=O)(=O)c1ccc(-c2cnc(N)c(-c3cc(-c4ccc([C@H](C)N)cc4)no3)n2)cc1 | 82 | 785 | 300 | 1.24 | 27.9 (≈ 12.9 µg/mL) | –
CNCc1ccc(-c2cc(-c3nc(-c4ccc(S(=O)(=O)C(C)C)cc4)cnc3N)on2)c(Cl)c1 | 93 | 2610 | 210 | 0.75 | 4.4 (≈ 2.19 µg/mL) | –
CC(C)S(=O)(=O)c1ccc(-c2cnc(N)c(-c3cc(-c4ccc([C@@H](C)N)cc4)no3)n2)cc1 | 105 | 1700 | 130 | 0.53 | 45.1 (≈ 20.9 µg/mL) | –
CC(C)S(=O)(=O)c1ccc(-c2cnc(N)c(-c3cc(-c4ccccc4)on3)n2)cc1 | 1300 | > 4000 | 800 | 2 | – | Ki [10]: 530 nM
CC(C)S(=O)(=O)c1ccc(-c2cnc(N)c(-c3nnc(-c4ccccc4)o3)n2)cc1 | > 10000 | 8900 | 410 | 1 | – | Ki [10]: 22 nM; Ratio Ki [8]: > 1000; Ratio Ki [9]: > 1000
CNCc1ccc(-c2cc(-c3nc(-c4ccc(S(=O)(=O)C(C)C)cc4)cnc3N)on2)cc1 [BERZOSERTIB] | 44 | > 4000 | – | – | 52 (≈ 24.1 µg/mL) | Ki [10]: 140 nM; IC50 [11]: > 30000 nM; Ki [12]: 8 nM; Ki [13]: 39 nM; Papp A→B [14]: 7.2 ×10⁻⁶ cm/s; Ki [15]: 130 nM; Vd [16]: 21 L/kg; Ki [17]: 30 nM; IC50 [18]: > 30000 nM; Activity [19]: Active; half-life [20]: 11.6 h; Ki [21]: 15 nM; Ki [22]: 18 nM; pKa [6]: 8.2; Ki [23]: 33 nM; IC50 [24]: 3000 nM; Ki [25]: 150 nM; Ki [26]: 26 nM; Ki [27]: 190 nM; Ki [28]: 59 nM
CC(C)S(=O)(=O)c1ccc(-c2cnc(N)c(-c3nc(-c4ccccc4)no3)n2)cc1 | 1350 | > 1600 | > 2500 | 26 | – | –
CC(C)S(=O)(=O)c1ccc(-c2cnc(N)c(-c3cc(-c4ccccc4)no3)n2)cc1 | 1400 | > 4000 | 1100 | 1 to 1.3 | < 0.3 | Ki [10]: 650 nM; Ratio Ki [8]: > 1000; Ratio Ki [9]: > 1000
CCNCc1ccc(-c2cc(-c3nc(-c4ccc(S(=O)(=O)C(C)C)cc4)cnc3N)on2)cc1 | 47 | 3350 | 76 | 0.21 | 72 (≈ 34.4 µg/mL) | –
